High-throughput results (PubChem)
PKD1 inh – blocks activity of human protein kinase D1; Q15139; PKD1 kinase fluorescence polarization assay; inhibition, % (no concentration beside the values); 0.056% of 200,000 active; AID 797
RBBP9 inh – human RBBP9 hydrolase inhibition; 0.2% of 220,000 active; inhibition, % at 7.94 µM; recombinant RBBP9, FP-Rh probe fluorescence polarization; AID 1515;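 active = inhibition above the campaign mean of all tested compounds plus 3 SD, cut at about 14% in these data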
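Test system – recombinant human RBBP9 · Input – RBBP9 2.5 µM in dispensing solution, pre-mixing · Medium – Tris buffer pH 8.0, NaCl, Pluronic · Schedule – preincubation 30 min plus labeling 45 min at 25 °C · Measured by – fluorescence polarization · Measure – % inhibition · Controls – DMSO and no-protein wells · Replicates – one well per compound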
EBV gp42 block – EBV gp42 inhibition | Fluorescence polarization binding assay, mP read-out | inhibition, % (tested at 21.74 µM) | AID 1085 | 0.42% of 220,000 active
14-3-3 Bad inh – disrupts binding of bovine 14-3-3 zeta to phospho-Bad peptide; TR-FRET 14-3-3zeta/Dy647-pBad peptide displacement, 1 h; inhibition, % at 21.7 µM; 0.71% of 220,000 active; AID 781;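 active = inhibition above about 70%, limit read from the data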
eIF4E-4G inh – blocks eIF4E binding to eIF4G. inhibition, % at 21.7 µM. P63073+Q04637. TR-FRET eIF4E-eIF4GI(517-606) binding, 2 h. 0.37% of 220,000 active;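 active = inhibition above about 30%, limit read from the data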
PKD FP artifact – FP interference, PKD inhibitor counter-screen. AID 1315. shares compounds with PKD1 inh. 85 tested, under 10 active. PKD1 FP assay interference counter-screen, fluorescence polarization. inhibition, % at 10 µM; call rule not given here
RBBP9 confirm – confirmation of human RBBP9 inhibitors. shares compounds with RBBP9 inh. recombinant RBBP9, FP-Rh probe fluorescence polarization. inhibition, % at 7.94 µM. 36% of 410 active. AID 1537;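 active = inhibition above the hit cutoff derived for the primary screen, cut at about 15% in these data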
Each line names hits and unclear results; the compound was inactive in the other large screens (follow-up assays come after a bar, where shown); [ ] = another dose, or the depositor's remark. An excerpt weighted towards active compounds, which were near 1.6% of everything screened. Rule as the data show it, unless noted: active = inhibition above about 50%; inactive = the rest.

Cc1ccc2occ(CN3CCN(c4ccccc4)CC3)c(=O)c2c1	none
O=C(Nc1ccc(Cl)cc1)OCc1cn(-c2ccc(Cl)cc2)nn1	PKD1 inh 108 | PKD FP artifact inactive
O=c1c2ccccc2[nH]c(=S)n1CCCN1CCOCC1	RBBP9 inh 15 | RBBP9 confirm inactive
COc1ccc(NC(=O)C(=O)NCCN2CCN(C(=O)c3ccco3)CC2)cc1	none
CCCCC[C@H](O)/C=C/[C@@H]1[C@@H](C/C=C\CCCC(=O)OC)[C@@H](O)C[C@H]1O	RBBP9 inh 18, 14-3-3 Bad inh 91, eIF4E-4G inh 88 | RBBP9 confirm 28
CN1CCN(S(=O)(=O)c2ccc(N3CCc4ccccc4C3)nc2)CC1	none
O=C(Nc1cccc(Cl)c1)Nc1sccc1-c1nc2ccccc2s1	RBBP9 inh 15 (no result: PKD1 inh) | RBBP9 confirm 19
O=C(O)c1cccnc1SCC(=O)N1CCCc2ccccc21	none (no result: PKD1 inh)
O=c1c2cc(N3CCOCC3)ccc2[nH]c(=S)n1Cc1ccccn1	RBBP9 inh 15 | RBBP9 confirm inactive
Cc1cc(C)nc(Sc2c(C)nn(-c3ccccc3)c2C)n1	RBBP9 inh 15 | RBBP9 confirm inactive
Cc1cc(C)n(CC(=O)N/N=C/c2ccc3c(c2)OCO3)n1	none
O=C(Nc1nc(-c2cccnc2)cs1)c1ccccc1[N+](=O)[O-]	none
NC(=O)[C@@H]1[C@@H]2C(=O)N(c3ccc(F)cc3)C(=O)[C@@H]2[C@H]2C=Cc3ccccc3N21	none (no result: PKD1 inh)
Oc1ccc(Nc2nc3ccccc3nc2Nc2ccc(O)cc2)cc1	RBBP9 inh 21 | RBBP9 confirm 37
CSc1ccccc1C(=O)C1CCCN(Cc2c(C)n(C)n(-c3ccccc3)c2=O)C1 (stereo unspecified)	none
O=C1C2C3CC(C2C(=O)N1c1cccc(Cl)c1)[C@H](O)C3O (stereo partly specified)	none (no result: PKD1 inh)
CC(C)C[C@H](N)c1nnc(SCc2ccc(Cl)cc2)o1	RBBP9 inh 16 (no result: PKD1 inh) | RBBP9 confirm inactive
Clc1ccccc1-c1nnc(-c2ccc3c(c2)OCO3)o1	none
CNC(=O)C(=O)Nc1c(O)c2ccccc2[nH]c1=O	RBBP9 inh 18 (no result: PKD1 inh) | RBBP9 confirm inactive
CC(=O)Nc1ccc2cc3ccc(NC(C)=O)cc3nc2c1	RBBP9 inh 50, EBV gp42 block 105 (no result: PKD1 inh) | RBBP9 confirm inactive
O=C(CN1CCCCC1)Nc1ccccc1-c1ccccc1	none
CCCCC[C@H](O)/C=C/[C@@H]1[C@@H](C/C=C\CCCC(=O)O)[C@@H](O)C[C@H]1O	none
CCc1cccc2c(/C=N/NC(=O)c3cccc(S(=O)(=O)Nc4ccccc4Cl)c3)c[nH]c12	none
O=[N+]([O-])c1ccc(C(=S)N2CCN(c3ccc(F)cc3)CC2)cc1	RBBP9 inh 15 | RBBP9 confirm inactive
COc1ccc(C2CC(=O)Oc3c(C(CCN4CCCCC4)c4ccc(N(C)C)cc4)c(OC)cc(OC)c32)cc1 (stereo unspecified)	none (no result: PKD1 inh, RBBP9 inh)
Cn1c(=O)oc2cc(S(=O)(=O)N3CCOCC3)ccc21	none
Cc1ccc(NC(=S)Nc2ccc(C(C)C)cc2)cc1S(=O)(=O)N1CCCCCC1	none
O=C(NC(=S)Nc1ccccc1F)c1ccc(Br)o1	none
CS(=O)(=O)N(CC(=O)Nc1cccnc1)c1ccc2c(c1)OCO2	RBBP9 inh 14 | RBBP9 confirm inactive
Cc1ccc(-c2nn(-c3ccccc3)cc2/C=C2\SC(=S)N(CC(=O)O)C2=O)cc1	none (no result: PKD1 inh)
Cc1ccc2c(c1)c1cccc3c1n2CCN3CCC(N)=O	RBBP9 inh 17 | RBBP9 confirm inactive
O=C(CN(c1ccccn1)S(=O)(=O)c1ccccc1)N/N=C/c1cccc([N+](=O)[O-])c1	none
Cc1nc2scc(-c3ccccc3)c2c(=O)n1N=C1C=CC(=O)C=C1	RBBP9 inh 49 | RBBP9 confirm 59
Cc1ccccc1-n1sc2cc(F)ccc2c1=O	RBBP9 inh 63, eIF4E-4G inh 52 | RBBP9 confirm 72
O=C(Cc1n[nH]c(=O)c2ccccc12)NC(c1ccccc1)c1ccccc1	none (no result: PKD1 inh)
O=C(NCc1ccc2c(c1)OCO2)C1CC(=O)N(c2ccc(F)cc2)C1 (stereo unspecified)	RBBP9 inh 17 | RBBP9 confirm inactive
Cc1cc(C(=O)NN=C2C3CC4CC(C3)CC2C4)c2ccccc2n1	RBBP9 inh 15 | RBBP9 confirm inactive
CC(C)CNS(=O)(=O)c1ccc(CCC(=O)NCCC2=CCCCC2)cc1	none
CCOP(=O)(OCC)C(Nc1ccc(OC)cc1)c1ccco1 (stereo unspecified)	none
O=C(COc1cccc2ccccc12)NNC(=O)c1cccs1	none
CCCCCCCC1CC(CSC(=N)N)OC1=O (stereo unspecified)	RBBP9 inh 23 | RBBP9 confirm inactive
CNCc1ccccc1Sc1cc(O)ccc1O	RBBP9 inh 18, eIF4E-4G inh 48[fluorescence artefact?] | RBBP9 confirm 84
COc1ccccc1N1C(=O)C2C3C=CC(C3)C2C1=O (stereo unspecified)	none
CN1CCC(=NNC(=O)CSc2ccc(Cl)cc2)CC1	none
O=C(Cn1nnc2ccccc2c1=O)N1CCCc2ccccc21	RBBP9 inh 16 | RBBP9 confirm inactive
O=C1c2ccccc2C(=O)N1CCN1CCc2ccccc21	RBBP9 inh 17 | RBBP9 confirm inactive
O=Cc1ccnc(-c2ccc(OC(=O)c3ccco3)cc2)n1	none
CCCc1cc(=O)[nH]c(Nc2cc(OC)ccc2OC)n1	none
Cc1nc2ncccn2c1-c1csc(Nc2ccc(N(C)C)cc2)n1	RBBP9 inh 24 | RBBP9 confirm 21
CSc1ccccc1C(=O)C1CCCN(Cc2cnn(-c3ccccc3)c2)C1 (stereo unspecified)	RBBP9 inh 18 | RBBP9 confirm inactive
O=C(Cn1nnc2ccccc2c1=O)N1CCOCC1	none
O=c1ccc2[n+]([O-])c3ccc(O)cc3oc-2c1	RBBP9 inh active, EBV gp42 block 110 (no result: PKD1 inh) | RBBP9 confirm inactive
COc1ccc(C(=O)O/N=C(\C)c2nccs2)cc1	RBBP9 inh 19 | RBBP9 confirm 39
CCN1CCN(CC(=O)N2N=C(c3cccs3)CC2c2ccc(F)cc2)C(=O)C1=O (stereo unspecified)	none
CCOC(=O)Cc1nn(C)c(=O)c2ccccc12	RBBP9 inh 16 | RBBP9 confirm inactive
COc1ccc(NC(=O)C2CSC3c4ccccc4C(=O)N23)cc1 (stereo unspecified)	RBBP9 inh 14 | RBBP9 confirm inactive
COC(=O)CC(=O)CSc1nc2c(cc1C#N)CCC2	RBBP9 inh 24 | RBBP9 confirm inactive
COc1ccc(C(=O)N(CC(=O)NC(C)(C)C)c2ccc3c(c2)OCCO3)cc1OC	RBBP9 inh 15 | RBBP9 confirm inactive
N#CC(C(=O)NCc1ccccc1)c1nc2ccccc2nc1N1CCCC1 (stereo unspecified)	none
O=c1c2ccc(Cl)cc2[nH]c(=S)n1CCCN1CCOCC1	none
O=C1C(C2=NC(c3ccccn3)C3C(=O)N(c4ccccc4)C(=O)C23)=C(O)c2ccccc21 (stereo unspecified)	RBBP9 inh 60 (no result: PKD1 inh) | RBBP9 confirm inactive
COc1ccc(C2=CC(=O)C=CC2=O)cc1	RBBP9 inh 51, eIF4E-4G inh 41 (no result: PKD1 inh) | RBBP9 confirm 85
Cc1cc(C)n2nc(CC(=O)NCc3ccc(F)cc3)nc2n1	none
